Activity calls are given as the source filed them. No cut-off for these calls is given here.
Assays:
[1] = tested on: HL-60; assay: Cytotoxicity against human HL60 cells assessed as cell growth inhibition after 7 days by trypan blue based microscopic analysis; assay type: functional
In short: (§1)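 Cells seeded at 2 × 10^3 cells/mL in culture medium with 1 nM–10 μM compound and cultured 7 days. HL60 and Raji were grown in RPMI 1640, K562 in F-12, UT-7 in IMDM with TPO 10 ng/mL; all media had 10% heat-inactivated FBS, 37 °C, 5% CO2. Viable trypan blue-excluding cells counted by hemacytometer; growth rate = viable treated/viable untreated. Means ± SD.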

[2] = tested on: Raji; assay: Cytotoxicity against human Raji cells assessed as cell growth inhibition after 7 days by trypan blue based microscopic analysis; assay type: functional; in short: as §1
[3] = tested on: K562; assay: Cytotoxicity against human K562 cells assessed as cell growth inhibition at 10 uM after 7 days by trypan blue based microscopic analysis; assay type: functional; in short: as §1
[4] = tested on: UT7; assay: Cytotoxicity against human UT7 cells assessed as cell growth inhibition at 10 uM after 7 days by trypan blue based microscopic analysis; assay type: functional; in short: as §1
[5] = tested on: K562; assay: Induction of 67 kDa laminin receptor expression in human K562 cells after 24 hrs by flow cytometry analysis; assay type: functional, cell-based
In short: (§2)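 Untreated cells seeded at 1 × 10^5 cells/mL and grown 24 h. Harvested cells labelled with mouse anti-67 LR IgM in 0.5% BSA/PBS for 1 h on ice, then anti-mouse IgM-FITC for 30 min at 4 °C in the dark. Read by flow cytometry.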

[6] = tested on: HL-60; assay: Induction of 67 kDa laminin receptor expression in human HL60 cells after 24 hrs by flow cytometry analysis; assay type: functional, cell-based; in short: as §2
[7] = tested on: HL-60; assay: Induction of myeloperoxidase expression in human HL60 cells after 24 hrs by flow cytometry; assay type: functional
In short: (§3)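 Untreated cells seeded at 1 × 10^5 cells/mL and grown 24 h. Fixed/permeabilised with Cytofix/Cytoperm for 20 min on ice. Stained with mouse anti-MPO mAb (1% v/v) for 1 h at room temperature, then goat anti-mouse IgG-FITC (1% v/v) for 1 h in the dark. Basal intracellular MPO read by flow cytometry.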

[8] = tested on: Raji; assay: Induction of myeloperoxidase expression in human Raji cells after 24 hrs by flow cytometry; assay type: functional; in short: as §3
[9] = tested on: K562; assay: Induction of myeloperoxidase expression in human K562 cells after 24 hrs by flow cytometry; assay type: functional; in short: as §3
[10] = tested on: HL-60; assay: Induction of intracellular reactive oxygen species production in human HL60 cells at 10 uM after 1 to 3 hrs by flow cytometry; assay type: functional, cell-based
In short: (§4)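 Cells treated with 10 μM EGCG for 1 and 3 h. Then 1 × 10^5 cells stained with 5 μM H2-DCFDA for 25 min at 37 °C, washed and resuspended in PBS. Oxidised-probe fluorescence read by flow cytometry. Means ± SD of more than three separate experiments.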

[11] = tested on: Raji; assay: Induction of intracellular reactive oxygen species production in human Raji cells at 10 uM after 1 to 3 hrs by flow cytometry; assay type: functional, cell-based; in short: as §4
[12] = tested on: K562; assay: Induction of intracellular reactive oxygen species production in human K562 cells at 10 uM after 1 to 3 hrs by flow cytometry; assay type: functional, cell-based; in short: as §4
[13] = tested on: HL-60; assay: Growth inhibition against human HL60 cells assessed as cell viability at 10 uM after 48 hrs by trypan blue based microscopic analysis in presence of superoxide dismutase; assay type: functional
In short: (§5)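 Raji cells were seeded at 1 × 10^5 cells/mL and HL60 at 5 × 10^4 cells/mL. Medium held SOD (5 U/mL), catalase (30 U/mL) or both, plus 10 μM EGCG, for 48 h. Viable cells counted after trypan blue by hemacytometer; growth rate relative to untreated. Means ± SD of more than three experiments in triplicate wells.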

[14] = tested on: Raji; assay: Growth inhibition against human Raji cells assessed as cell viability at 10 uM after 48 hrs by trypan blue based microscopic analysis in presence of superoxide dismutase; assay type: functional; in short: as §5
[15] = tested on: HL-60; assay: Growth inhibition against human HL60 cells assessed as cell viability at 10 uM after 48 hrs by trypan blue based microscopic analysis in presence of catalase; assay type: functional; in short: as §5
[16] = tested on: Raji; assay: Growth inhibition against human Raji cells assessed as cell viability at 10 uM after 48 hrs by trypan blue based microscopic analysis in presence of catalase; assay type: functional; in short: as §5
[17] = tested on: HL-60; assay: Cell cycle arrest in human HL60 cells by assessed as accumulation at subG1 phase at 10 uM using propidium iodide staining by flow cytometry; assay type: functional
In short: (§6)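 Cells treated with 10 μM EGCG for 48 h, with or without SOD (5 U/mL) plus catalase (30 U/mL) in the medium. Harvested cells permeabilised in PBS with 0.1% Triton X-100 for 5 min on ice, stained with propidium iodide (50 μg/mL), and analysed by flow cytometry for sub-G1 fraction.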

[18] = tested on: HL-60; assay: Cell cycle arrest in human HL60 cells by assessed as accumulation at subG1 phase at 10 uM using propidium iodide staining by flow cytometry in presence of superoxide dismutase and catalase; assay type: functional; in short: as §6
[19] = tested on: Raji; assay: Cell cycle arrest in human Raji cells by assessed as accumulation at subG1 phase at 10 uM using propidium iodide staining by flow cytometry; assay type: functional; in short: as §6
[20] = tested on: Raji; assay: Cell cycle arrest in human Raji cells by assessed as accumulation at subG1 phase at 10 uM using propidium iodide staining by flow cytometry in presence of superoxide dismutase and catalase; assay type: functional; in short: as §6
[21] = tested on: HL-60; assay: Growth inhibition against human HL60 cells assessed as cell viability at 10 uM after 24 hrs by trypan blue based microscopic analysis; assay type: functional
[22] = tested on: Raji; assay: Growth inhibition against human Raji cells assessed as cell viability at 10 uM after 24 hrs by trypan blue based microscopic analysis; assay type: functional
[23] = tested on: Raji; assay: Induction of apoptosis in human Raji cells assessed as necrotic cells at 10 uM after 6 hrs by measuring phosphatidylserine translocation using annexin V-FITC/propidium iodide staining by FACS (reference value: 3.4 %); assay type: functional
[24] = tested on: Raji; assay: Induction of apoptosis in human Raji cells assessed as early apoptotic cells at 10 uM after 6 hrs by measuring phosphatidylserine translocation using annexin V-FITC/propidium iodide staining by FACS (reference value: 3.7 %); assay type: functional
[25] = tested on: Raji; assay: Induction of apoptosis in human Raji cells assessed as late apoptotic or secondary necrotic cells at 10 uM after 6 hrs by measuring phosphatidylserine translocation using annexin V-FITC/propidium iodide staining by FACS (reference value: 2.2 %); assay type: functional
[26] = tested on: Raji; assay: Induction of apoptosis in human Raji cells assessed as early apoptotic cells at 10 uM after 12 hrs by measuring phosphatidylserine translocation using annexin V-FITC/propidium iodide staining by FACS (reference value: 3.7 %); assay type: functional
[27] = tested on: Raji; assay: Induction of apoptosis in human Raji cells assessed as necrotic cells at 10 uM after 12 hrs by measuring phosphatidylserine translocation using annexin V-FITC/propidium iodide staining by FACS (reference value: 3.4 %); assay type: functional
[28] = tested on: Raji; assay: Induction of apoptosis in human Raji cells assessed as late apoptotic or secondary necrotic cells at 10 uM after 12 hrs by measuring phosphatidylserine translocation using annexin V-FITC/propidium iodide staining by FACS (reference value: 2.2 %); assay type: functional
[29] = tested on: Raji; assay: Induction of apoptosis in human Raji cells assessed as necrotic cells at 10 uM after 24 hrs by measuring phosphatidylserine translocation using annexin V-FITC/propidium iodide staining by FACS (reference value: 3.4 %); assay type: functional
[30] = tested on: Raji; assay: Induction of apoptosis in human Raji cells assessed as early apoptotic cells at 10 uM after 24 hrs by measuring phosphatidylserine translocation using annexin V-FITC/propidium iodide staining by FACS (reference value: 3.7 %); assay type: functional
[31] = tested on: Raji; assay: Induction of apoptosis in human Raji cells assessed as late apoptotic or secondary necrotic cells at 10 uM after 24 hrs by measuring phosphatidylserine translocation using annexin V-FITC/propidium iodide staining by FACS (reference value: 2.2 %); assay type: functional
[32] = tested on: Raji; assay: Induction of apoptosis in human Raji cells assessed as necrotic cells at 10 uM by measuring phosphatidylserine translocation using annexin V-FITC/propidium iodide staining by FACS; assay type: functional, cell-based; settings: TDE = time-dependent effect
[33] = tested on: HL-60; assay: Induction of apoptosis in human HL60 cells assessed as intracellular caspase-3 activation after 24 hrs (reference value: 1.3 %); assay type: functional
[34] = tested on: HL-60; assay: Induction of apoptosis in human HL60 cells assessed as intracellular caspase-3 activation after 48 hrs (reference value: 1.3 %); assay type: functional
[35] = tested on: Raji; assay: Induction of apoptosis in human Raji cells assessed as intracellular caspase-3 activation after 24 hrs (reference value: 3.4 %); assay type: functional
[36] = tested on: Raji; assay: Induction of apoptosis in human Raji cells assessed as intracellular caspase-3 activation after 48 hrs (reference value: 3.4 %); assay type: functional
[37] = tested on: HL-60; assay: Growth inhibition against human HL60 cells assessed as cell viability at 10 uM preincubated with N-acetyl-L-cysteine for 30 mins measured after 48 hrs by trypan blue based microscopic analysis; assay type: functional
In short: (§7)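 Cells preincubated 30 min at 37 °C with 10 mM NAC, then seeded (Raji 1 × 10^5, HL60 5 × 10^4 cells/mL) and treated with 10 μM EGCG for 48 h. Viable cells were counted after trypan blue exclusion by hemacytometer. Growth rate = viable treated/viable untreated cells. Means ± SD of more than three experiments in triplicate wells.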

[38] = tested on: Raji; assay: Growth inhibition against human Raji cells assessed as cell viability at 10 uM preincubated with N-acetyl-L-cysteine for 30 mins measured after 48 hrs by trypan blue based microscopic analysis; assay type: functional; in short: as §7
[39] = tested on: HL-60; assay: Growth inhibition against human HL60 cells assessed as cell viability at 10 uM after 48 hrs by trypan blue based microscopic analysis in presence of superoxide dismutase and catalase; assay type: functional; in short: as §5
[40] = tested on: Raji; assay: Growth inhibition against human Raji cells assessed as cell viability at 10 uM after 48 hrs by trypan blue based microscopic analysis in presence of superoxide dismutase and catalase; assay type: functional; in short: as §5

SMILES: O=C(O[C@@H]1Cc2c(O)cc(O)cc2O[C@@H]1c1cc(O)c(O)c(O)c1)c1cc(O)c(O)c(O)c1 [EPIGALOCATECHIN GALLATE]
- growth inhibition (GI) [1]: Dose-dependent effect
- growth inhibition (GI) [2]: Dose-dependent effect
- growth inhibition (GI) [3]: inactive
- growth inhibition (GI) [4]: inactive
- Activity [5]: Active
- Activity [6]: Active
- Activity [7]: 49.2%
- Activity [8]: 4.5%
- Activity [9]: 14.3%
- Activity [10]: inactive
- Activity [11]: inactive
- Activity [12]: inactive
- growth inhibition (GI) [13]: Active
- growth inhibition (GI) [14]: Active
- growth inhibition (GI) [15]: Active
- growth inhibition (GI) [16]: Active
- Activity [17]: 45.9%
- Activity [18]: 2.6%
- Activity [19]: 3.8%
- Activity [20]: 5.9%
- Activity [21]: Active
- Activity [22]: Active
- Activity [23]: 5.3%
- Activity [24]: 5.1%
- Activity [25]: 4.5%
- Activity [26]: 7.7%
- Activity [27]: 6.7%
- Activity [28]: 7.8%
- Activity [29]: 14.9%
- Activity [30]: 8.5%
- Activity [31]: 13%
- Activity [32]: tde
- Activity [33]: 2.7%
- Activity [34]: 4.2%
- Activity [35]: 3.5%
- Activity [36]: 5.4%
- growth inhibition (GI) [37]: Active
- growth inhibition (GI) [38]: Active
- growth inhibition (GI) [39]: inactive
- growth inhibition (GI) [40]: inactive
